Test: Thermal unfolding monitored by CD spectroscopy
Assay type: physicochemical
Details: 20 μM protein, 10 mM phosphate buffer pH 7.4, 2 °C intervals, 20 to 90 °C
Procedure, shortened: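 TM read as the transition point from the first derivative of the CD thermal unfolding curve. Reversibility was checked by comparing spectra recorded before and after heating. The 202 nm signal was followed during denaturation to look for an isodichroic point, which would indicate a two-state helix–unfolded transition. Spectra were recorded on 20 μM protein in 10 mM phosphate buffer.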

Substance: aureocin A53
- transition midpoint (TM) of thermal unfolding: ~54 °C

From PMC7424198 (iScience, 2020)
